Source: ChEMBL document CHEMBL3286193, “Discovery of a series of 2,5-diaminopyrimidine covalent irreversible inhibitors of Bruton's tyrosine kinase with in vivo antitumor activity” (J Med Chem, 2014)
Converted amounts (≈) assume the structure as drawn. The source made the active and inactive calls. The rule behind the calls is not given here.

Columns and labels:
[1] = organism: Homo sapiens; experiment: Inhibition of VEGFR (unknown origin) at 0.5 uM by [33P]-ATP filter binding assay
Procedure, shortened: (§1)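 Kinase panel of 18 enzymes; inhibition tested at 0.5 μM. Values are means of duplicates.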

[2] = biological target: Tyrosine-protein kinase Blk (Homo sapiens, UniProt P51451); experiment: Inhibition of Blk (unknown origin) after 1 hr by HTRF assay
Procedure, shortened: (§2)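 Recombinant kinases tested by HTRF KinEase protocol. Enzyme preincubated with inhibitor for a fixed 10 min. IC50 values are means of duplicates.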

[3] = biological target: T1, Receptor tyrosine-protein kinase erbB-4 (Homo sapiens, UniProt Q15303); experiment: Inhibition of HER4 (unknown origin) after 1 hr by HTRF assay; procedure, shortened: as §2
[4] = biological target: Tyrosine-protein kinase ITK/TSK (Homo sapiens, UniProt Q08881); experiment: Inhibition of Itk (unknown origin) after 1 hr by HTRF assay; procedure, shortened: as §2
[5] = biological target: Tyrosine-protein kinase TXK (Homo sapiens, UniProt P42681); experiment: Inhibition of Rlk (unknown origin) after 1 hr by HTRF assay; procedure, shortened: as §2
[6] = biological target: Tyrosine-protein kinase Tec (Homo sapiens, UniProt P42680); experiment: Inhibition of Tec (unknown origin) after 1 hr by HTRF assay; procedure, shortened: as §2
[7] = biological target: Tyrosine-protein kinase BTK (Homo sapiens, UniProt Q06187); experiment: Binding affinity to Btk kinase domain (387 to 659) (unknown origin) assessed as compound-protein covalent adduct formation at 1:3 protein to compound molar ratio at 4 degC after 1 hr by LC-MS analysis
Procedure, shortened: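 Btk kinase domain (residues 387−659, MW 32136) incubated with 3 equiv of compound at 4 °C for 1 h. Mass spectrometry of the intact protein checked for mass peak shift consistent with 1-to-1 protein−compound adducts.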

[8] = tested on: SU-DHL10; experiment: Cytotoxicity against human SU-DHL10 cells assessed as growth inhibition at 1 to 10 uM after 72 hrs by CellTiter-Glo luminescent cell viability assay; assay type: functional, cell-based
[9] = Cytotoxicity against human SU-DHL6 cells assessed as growth inhibition after 72 hrs by CellTiter-Glo luminescent cell viability assay; assay type: functional, SU-DHL-6; conditions: Homo sapiens, SU-DHL-6, 72 h
Procedure, shortened: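 Lymphoma cells seeded at 5000 cells/well, incubated 24 h, then exposed to compounds for 72 h. Viability read by CellTiter-Glo luminescence. GI50 from dose−response curves, mean of two or three independent experiments in triplicate.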

[10] = Solubility of the compound in FaSSIF; assay type: ADME
[11] = Half life in mouse liver microsomes by LC-MS/MS analysis; assay type: ADME
Procedure, shortened: (§3)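 Liver microsomes incubated with compound and NADPH at 37 °C. Samples taken at several time points, centrifuged, and supernatants analyzed by LC−MS/MS. t1/2 and CL calculated by first-order kinetics. Testosterone, propranolol and clozapine served as positive controls.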

[12] = Clearance in mouse liver microsomes by LC-MS/MS analysis; assay type: ADME; conditions: read-out: CLH; procedure, shortened: as §3
[13] = Plasma concentration in CB17 SCID mouse xenografted with human DOHH2 cells at 20 mg/kg, iv qd administered for 14 days measured at 2 hrs post last dose; assay type: ADME, organism-based, DOHH-2; design: dose 20 mg/kg, route intravenous
Procedure, shortened: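 Same DoHH2 xenograft study in female CB17/SCID mice, tail-vein dosing once daily for 14 days. Plasma compound concentrations determined at 2 and 24 h after the last administration.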

[14] = Antitumor activity against human DOHH2 cells xenografted in CB17 SCID mouse assessed as tumor growth inhibition at 20 mg/kg, iv qd administered for 14 days measured over 14 days of compound treatment relative to vehicle-treated control; conditions: DOHH-2, iv, 336 h, read-out: TGI
[15] = tested on: Mus musculus; experiment: Toxicity in CB17 SCID mouse xenografted with human DOHH2 cells assessed as body weight fluctuations at 20 mg/kg, iv qd administered for 14 days measured over 14 days of compound treatment; assay type: organism-based, DOHH-2; design: dose 20 mg/kg, route intravenous; conditions: in vivo, 336 h
Procedure, shortened: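 DoHH2 subcutaneous xenograft in female CB17/SCID mice (5 × 10⁶ cells; dosing from ~167 mm³ mean tumor volume; n = 6/group). Daily tail-vein dosing for 14 consecutive days. Body weights followed over time across the study.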

[16] = tested on: DOHH-2; experiment: Antitumor activity against human DOHH2 cells xenografted in iv dosed CB17 SCID mouse assessed as tumor growth inhibition administered as qd for 14 days measured over 14 days of compound treatment; assay type: functional, organism-based
[17] = Binding affinity to glutathione in PBS buffer assessed as glutathione-compound adduct formation at 100 uM at pH 7.4 at 37 degC after 2 hrs
Procedure, shortened: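 Compound (100 μM) incubated with 5 mM glutathione in PBS, pH 7.4, at 37 °C. Checked for GSH−compound adducts after 2 h.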

[18] = biological target: T1, Receptor tyrosine-protein kinase erbB-4; experiment: Inhibition of HER4 (unknown origin) at 0.5 uM by [33P]-ATP filter binding assay; procedure, shortened: as §1
[19] = biological target: Tyrosine-protein kinase Lck (Homo sapiens) (UniProt P06239); experiment: Inhibition of Lck (unknown origin) at 0.5 uM by [33P]-ATP filter binding assay; procedure, shortened: as §1
Tyrosine-protein kinase Lck (Homo sapiens), sequence (P06239 2-509 limits assumed): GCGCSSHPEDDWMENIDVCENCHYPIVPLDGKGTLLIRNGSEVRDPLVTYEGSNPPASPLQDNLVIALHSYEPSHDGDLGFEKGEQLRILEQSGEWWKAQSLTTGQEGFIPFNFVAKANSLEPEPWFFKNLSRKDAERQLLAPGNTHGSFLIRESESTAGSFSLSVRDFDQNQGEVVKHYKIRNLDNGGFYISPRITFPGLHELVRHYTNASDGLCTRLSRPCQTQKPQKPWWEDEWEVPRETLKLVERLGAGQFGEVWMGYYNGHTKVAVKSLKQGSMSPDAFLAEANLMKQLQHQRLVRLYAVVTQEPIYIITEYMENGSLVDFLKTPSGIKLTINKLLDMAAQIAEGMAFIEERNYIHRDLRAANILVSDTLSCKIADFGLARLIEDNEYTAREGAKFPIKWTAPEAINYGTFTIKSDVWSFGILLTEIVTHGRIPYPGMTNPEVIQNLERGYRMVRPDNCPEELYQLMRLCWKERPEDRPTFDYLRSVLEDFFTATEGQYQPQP

T1 sequence (Q15303 whole entry): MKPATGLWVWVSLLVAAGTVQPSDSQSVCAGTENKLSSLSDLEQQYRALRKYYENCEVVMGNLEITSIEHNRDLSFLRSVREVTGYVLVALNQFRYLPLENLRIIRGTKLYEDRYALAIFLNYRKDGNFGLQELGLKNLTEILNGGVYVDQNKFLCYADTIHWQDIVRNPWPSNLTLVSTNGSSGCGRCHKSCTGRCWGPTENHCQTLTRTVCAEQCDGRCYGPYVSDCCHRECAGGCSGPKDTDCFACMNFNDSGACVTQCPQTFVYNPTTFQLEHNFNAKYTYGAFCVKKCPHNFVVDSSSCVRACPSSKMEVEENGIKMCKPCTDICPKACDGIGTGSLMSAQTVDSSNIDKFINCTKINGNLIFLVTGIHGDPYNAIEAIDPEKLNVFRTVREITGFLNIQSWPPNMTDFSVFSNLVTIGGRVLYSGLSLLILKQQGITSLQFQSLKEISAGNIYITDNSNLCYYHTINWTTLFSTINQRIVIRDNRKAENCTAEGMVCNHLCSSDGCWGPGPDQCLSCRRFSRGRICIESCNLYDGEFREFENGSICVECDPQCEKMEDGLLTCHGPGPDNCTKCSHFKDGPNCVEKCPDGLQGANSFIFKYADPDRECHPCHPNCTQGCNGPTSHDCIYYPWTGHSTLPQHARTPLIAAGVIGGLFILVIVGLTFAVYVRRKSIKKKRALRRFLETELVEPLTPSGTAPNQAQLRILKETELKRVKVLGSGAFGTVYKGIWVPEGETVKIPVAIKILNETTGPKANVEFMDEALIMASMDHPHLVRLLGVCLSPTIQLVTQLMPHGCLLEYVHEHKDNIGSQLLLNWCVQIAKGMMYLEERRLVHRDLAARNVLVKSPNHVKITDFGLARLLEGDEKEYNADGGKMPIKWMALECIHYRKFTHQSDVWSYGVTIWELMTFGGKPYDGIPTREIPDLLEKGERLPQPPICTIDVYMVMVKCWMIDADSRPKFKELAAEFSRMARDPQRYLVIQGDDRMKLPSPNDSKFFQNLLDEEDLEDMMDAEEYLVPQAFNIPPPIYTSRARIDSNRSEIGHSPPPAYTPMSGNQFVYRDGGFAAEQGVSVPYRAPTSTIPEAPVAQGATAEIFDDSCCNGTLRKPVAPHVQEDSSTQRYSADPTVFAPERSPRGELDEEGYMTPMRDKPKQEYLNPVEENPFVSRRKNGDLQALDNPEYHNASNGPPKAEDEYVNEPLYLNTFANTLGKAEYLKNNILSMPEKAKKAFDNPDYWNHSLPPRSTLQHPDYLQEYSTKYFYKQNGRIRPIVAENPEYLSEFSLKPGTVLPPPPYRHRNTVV
Tyrosine-protein kinase TXK, sequence (P42681 whole entry): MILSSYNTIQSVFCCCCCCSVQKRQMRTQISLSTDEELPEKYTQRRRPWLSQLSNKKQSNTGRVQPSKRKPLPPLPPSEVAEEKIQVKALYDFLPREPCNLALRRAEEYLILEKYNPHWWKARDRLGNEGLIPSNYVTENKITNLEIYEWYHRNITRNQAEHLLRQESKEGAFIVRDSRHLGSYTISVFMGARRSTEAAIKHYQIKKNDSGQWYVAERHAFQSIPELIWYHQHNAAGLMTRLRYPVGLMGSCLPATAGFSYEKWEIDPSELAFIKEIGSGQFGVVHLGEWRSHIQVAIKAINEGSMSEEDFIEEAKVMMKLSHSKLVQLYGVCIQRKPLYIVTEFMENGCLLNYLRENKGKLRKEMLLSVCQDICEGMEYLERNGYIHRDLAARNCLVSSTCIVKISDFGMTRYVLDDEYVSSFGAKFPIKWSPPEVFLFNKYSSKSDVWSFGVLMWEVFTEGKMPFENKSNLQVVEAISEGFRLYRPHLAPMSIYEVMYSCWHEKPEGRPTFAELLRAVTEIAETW
Tyrosine-protein kinase Blk, sequence (P51451 whole entry): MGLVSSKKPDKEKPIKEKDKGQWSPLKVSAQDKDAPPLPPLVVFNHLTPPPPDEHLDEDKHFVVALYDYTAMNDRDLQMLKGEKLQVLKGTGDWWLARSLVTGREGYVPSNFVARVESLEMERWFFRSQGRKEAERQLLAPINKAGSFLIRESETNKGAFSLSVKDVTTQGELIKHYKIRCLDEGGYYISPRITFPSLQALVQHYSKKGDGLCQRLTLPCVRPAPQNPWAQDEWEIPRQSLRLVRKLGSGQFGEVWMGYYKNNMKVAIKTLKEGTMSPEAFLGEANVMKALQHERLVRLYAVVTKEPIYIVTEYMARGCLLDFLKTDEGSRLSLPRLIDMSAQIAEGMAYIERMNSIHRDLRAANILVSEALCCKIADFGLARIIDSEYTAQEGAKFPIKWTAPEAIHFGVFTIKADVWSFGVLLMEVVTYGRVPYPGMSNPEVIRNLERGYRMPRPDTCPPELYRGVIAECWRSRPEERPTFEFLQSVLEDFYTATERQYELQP
Tyrosine-protein kinase ITK/TSK, sequence (Q08881 whole entry): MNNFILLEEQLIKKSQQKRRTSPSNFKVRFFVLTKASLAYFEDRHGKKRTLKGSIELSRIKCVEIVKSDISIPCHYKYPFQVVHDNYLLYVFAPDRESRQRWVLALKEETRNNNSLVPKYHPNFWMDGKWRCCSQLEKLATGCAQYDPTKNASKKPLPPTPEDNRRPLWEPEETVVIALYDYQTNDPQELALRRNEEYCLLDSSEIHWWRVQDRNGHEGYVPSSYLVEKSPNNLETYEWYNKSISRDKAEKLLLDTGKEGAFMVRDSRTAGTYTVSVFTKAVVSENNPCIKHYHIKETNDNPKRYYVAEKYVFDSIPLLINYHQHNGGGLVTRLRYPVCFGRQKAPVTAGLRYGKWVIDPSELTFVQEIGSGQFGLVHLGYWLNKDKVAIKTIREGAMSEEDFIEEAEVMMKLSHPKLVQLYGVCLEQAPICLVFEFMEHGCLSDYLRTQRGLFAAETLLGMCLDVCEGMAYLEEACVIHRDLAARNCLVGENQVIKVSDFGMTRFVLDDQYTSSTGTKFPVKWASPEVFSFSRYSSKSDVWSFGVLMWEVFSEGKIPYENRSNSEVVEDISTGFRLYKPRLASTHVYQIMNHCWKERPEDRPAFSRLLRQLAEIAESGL
Tyrosine-protein kinase BTK, sequence (Q06187 whole entry, the tested form may be a part): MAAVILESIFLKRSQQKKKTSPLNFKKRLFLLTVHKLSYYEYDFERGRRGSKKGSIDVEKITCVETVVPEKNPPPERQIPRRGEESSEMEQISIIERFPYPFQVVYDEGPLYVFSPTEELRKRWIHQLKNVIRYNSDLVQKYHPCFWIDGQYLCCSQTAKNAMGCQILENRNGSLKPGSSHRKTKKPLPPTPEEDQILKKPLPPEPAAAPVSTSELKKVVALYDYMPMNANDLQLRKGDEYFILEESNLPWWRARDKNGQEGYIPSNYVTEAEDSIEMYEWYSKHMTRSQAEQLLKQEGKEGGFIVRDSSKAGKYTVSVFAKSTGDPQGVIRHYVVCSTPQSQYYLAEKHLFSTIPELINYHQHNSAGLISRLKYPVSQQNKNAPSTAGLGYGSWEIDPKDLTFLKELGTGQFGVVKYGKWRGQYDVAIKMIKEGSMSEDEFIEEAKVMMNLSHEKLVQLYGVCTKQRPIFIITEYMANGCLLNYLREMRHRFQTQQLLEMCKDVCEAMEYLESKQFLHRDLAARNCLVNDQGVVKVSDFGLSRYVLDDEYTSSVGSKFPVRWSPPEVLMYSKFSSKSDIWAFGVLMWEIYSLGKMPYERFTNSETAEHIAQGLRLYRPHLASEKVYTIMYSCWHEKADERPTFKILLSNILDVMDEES
Tyrosine-protein kinase Tec, sequence (P42680 whole entry, the tested form may be a part): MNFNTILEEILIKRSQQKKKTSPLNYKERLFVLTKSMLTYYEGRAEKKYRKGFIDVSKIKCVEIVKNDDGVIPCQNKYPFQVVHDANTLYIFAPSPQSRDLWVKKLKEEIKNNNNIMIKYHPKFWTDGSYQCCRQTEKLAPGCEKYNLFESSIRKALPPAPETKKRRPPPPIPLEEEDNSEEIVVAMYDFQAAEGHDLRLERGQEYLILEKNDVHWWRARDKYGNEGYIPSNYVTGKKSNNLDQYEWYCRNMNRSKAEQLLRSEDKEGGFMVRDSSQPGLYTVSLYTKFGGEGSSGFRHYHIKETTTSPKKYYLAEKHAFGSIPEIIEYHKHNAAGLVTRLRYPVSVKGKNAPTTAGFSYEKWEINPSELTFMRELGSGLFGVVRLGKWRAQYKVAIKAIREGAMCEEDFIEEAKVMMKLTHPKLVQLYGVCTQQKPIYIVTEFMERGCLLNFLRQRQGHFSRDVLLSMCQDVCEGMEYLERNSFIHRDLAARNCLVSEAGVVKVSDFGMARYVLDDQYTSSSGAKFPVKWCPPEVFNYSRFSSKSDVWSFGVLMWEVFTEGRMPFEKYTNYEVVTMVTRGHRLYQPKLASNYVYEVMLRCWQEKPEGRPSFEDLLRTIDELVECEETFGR

With `C=CC(=O)Nc1cccc(Nc2ncc(NC(=O)c3cc(NC(=O)c4cccc(C(F)(F)F)c4)ccc3C)cn2)c1` the inhibition [1] was “Active”, the IC50 [2] was 2.7 nM and the IC50 [3] was 5.5 nM. For the same molecule, the IC50 [4] was > 30000 nM, the IC50 [5] was 1.9 nM and the IC50 [6] was 8.2 nM. For the same molecule, the Activity [7] was “Active”, the “growth inhibition (GI)” value [8] was “Active” and the GI50 [9] was 38 nM. For the same molecule, the solubility [10] was 7.02 µM (≈ 3.93 µg/mL), the half-life [11] was 38.4 min and the microsomal CLint [12] was 25.7 µL/min/mg. For the same molecule, the concentration at 2 h [13] was 2.1 µg/mL, the inhibition in vivo at 20 mg/kg [14] was 66% and the Activity [15] was “Non-toxic”. The “growth inhibition (GI)” value [16] was “Dose-dependent effect”, the Activity [17] was “inactive” and the inhibition [18] was “Active”. The inhibition [19] was “Active”.
